Screening results deposited in PubChem BioAssay by Broad Institute.
E-selectin induc: E-selectin induction on HUVECs; P16581; HUVEC E-selectin immunofluorescence imaging; normalized: neutral wells 0, TNF-alpha wells 100; activation, % at 7.58 µM; 0.37% of 260,000 active;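 active = mean E-selectin-positive cell signal at least 10% of the positive control, reached in at least 60% of replicates, without over 20% cell loss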
Target sequence (P16581 whole entry, looked up): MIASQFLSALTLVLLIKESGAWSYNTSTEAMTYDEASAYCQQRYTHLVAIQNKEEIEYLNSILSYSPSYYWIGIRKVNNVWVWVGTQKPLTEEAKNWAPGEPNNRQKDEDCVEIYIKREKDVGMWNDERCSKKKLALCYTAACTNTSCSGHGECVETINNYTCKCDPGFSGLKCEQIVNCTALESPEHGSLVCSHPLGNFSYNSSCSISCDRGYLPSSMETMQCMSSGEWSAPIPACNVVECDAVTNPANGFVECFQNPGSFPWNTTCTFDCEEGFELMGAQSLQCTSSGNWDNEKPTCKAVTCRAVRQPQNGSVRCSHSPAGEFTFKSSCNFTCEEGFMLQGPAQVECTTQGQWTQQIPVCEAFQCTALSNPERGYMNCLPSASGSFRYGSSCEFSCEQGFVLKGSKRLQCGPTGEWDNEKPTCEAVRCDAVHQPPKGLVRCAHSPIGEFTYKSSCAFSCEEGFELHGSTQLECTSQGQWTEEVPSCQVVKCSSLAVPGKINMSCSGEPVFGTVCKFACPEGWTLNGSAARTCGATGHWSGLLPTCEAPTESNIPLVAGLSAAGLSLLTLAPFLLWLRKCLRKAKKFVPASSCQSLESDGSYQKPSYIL
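Read-out basis: % PE-positive cells; Test system: HUVEC primary endothelial cells; Technique: immunofluorescence imaging; Dosing: single-point compound dose.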
A number is an active result; n = inactive. The entries come from a sample that favours hits as a whole.

SMILES | E-selectin induc
CO[C@H]1CN(C)C(=O)c2ccc(NC(=O)C3CC3)cc2OC[C@@H](C)N(C)C[C@@H]1C | n
CN1C(=O)c2cc(NS(C)(=O)=O)ccc2OC[C@@H]2O[C@@H](CC(=O)NCc3ccc(-c4ccccc4)cc3)CC[C@@H]21 | n
Brc1ccc(/C=N/Nc2ccccn2)cc1 | n
CC(Oc1cc2oc(=O)c3c(c2cc1Cl)CCC3)C(=O)NCCCn1ccnc1 (configuration not stated) | n
C[C@@H]1CN([C@@H](C)CO)C(=O)c2cc(NC(=O)Nc3ccc4c(c3)OCO4)ccc2O[C@H]1CN(C)CC1CCCCC1 | n
C[C@H]1CN([C@@H](C)CO)C(=O)Cc2cc(NC(=O)Cc3cn(C)c4ccccc34)ccc2O[C@@H]1CN(C)C(=O)Nc1ccc(C(F)(F)F)cc1 | 50.1
Cc1ccccc1CCN1CCCC(CN(C)C(=O)c2ccc3ncccc3c2)C1 (configuration not stated) | 68.3
CO[C@H]1CN(C)C(=O)c2ccc(NC(=O)C3CCCCC3)cc2OC[C@H](C)N(Cc2nccs2)C[C@H]1C | n
C[C@@H]1CN([C@@H](C)CO)C(=O)c2cccc(NC(=O)C3CC3)c2O[C@@H]1CN(C)CC1CCCCC1 | n
C[C@@H]1CN([C@@H](C)CO)C(=O)c2cccc(NC(=O)C3CCOCC3)c2O[C@@H]1CN(C)Cc1ccncc1 | 228
COc1cc(C(=O)NCC(=O)NCC2COc3ccccc3O2)cc(OC)c1OC (configuration not stated) | n
CCNC(=O)c1cc2c(c(-c3cccc(-c4cccc(OC)c4)c3)n1)[C@H](CCO)N([S@@](=O)C(C)(C)C)C2 | n
C/C=C/c1ccc2c(c1)O[C@H](CN(C)C(=O)C1CCCCC1)[C@H](C)CN([C@H](C)CO)S2(=O)=O | n
C[C@@H]1CN([C@@H](C)CO)C(=O)c2cccc(NC(=O)C3CC3)c2O[C@H]1CN(C)Cc1ccccc1 | 52
Cn1cc(S(=O)(=O)N2CCC(C(N)=O)CC2)c(=O)n(C)c1=O | n
CC(=O)N(C)C[C@H]1Oc2cc(C#Cc3ccccn3)ccc2S(=O)(=O)N([C@@H](C)CO)C[C@@H]1C | n
CC=Cc1ccc2n(c1=O)C[C@H]1[C@H](CO)[C@@H](C(=O)N(C)C)N(CC3CCCC3)[C@@H]21 (mixture of isomers) | n
COc1ccc(CN(C)C[C@H]2Oc3c(NC(=O)Nc4ccc(OC)cc4)cccc3C(=O)N([C@@H](C)CO)C[C@H]2C)cc1 | n
CCn1c(CCC(=O)O)nc2cc(S(=O)(=O)N3CCOCC3)ccc21 | 117
C[C@H](NC(=O)[C@H]1[C@H](CO)[C@H]2Cn3c(cccc3=O)[C@@H]1N2C(=O)C1CCCC1)c1ccccc1 | n
C[C@@H]1CN([C@@H](C)CO)C(=O)c2cc(NC(=O)Cc3cn(C)c4ccccc34)ccc2O[C@@H]1CN(C)Cc1ccc(Cl)c(Cl)c1 | n
C[C@H]1CN([C@@H](C)CO)C(=O)c2cc(C#CC3(O)CCCC3)cnc2O[C@@H]1CN(C)Cc1cccnc1 | n
C[C@@H]1CN([C@H](C)CO)C(=O)c2cc(NC(=O)Cn3cnnn3)ccc2O[C@@H]1CN(C)Cc1ccccc1 | n
CCCC(=O)Nc1ccc2c(c1)C(=O)N(C)C[C@@H](OC)[C@H](C)CN(Cc1ccncc1)[C@H](C)CO2 | n
CN1CCN(C(=O)C[C@@H]2C=C[C@@H](NC(=O)c3ccc4c(c3)OCO4)[C@@H](CO)O2)CC1 | n
SMILES | E-selectin induc
COc1ccc(-c2cc(C(=O)Nc3ccc(OC)cc3OC)no2)cc1 | n
C[C@H]1CN([C@@H](C)CO)C(=O)c2cccc(NC(=O)C3CCCCC3)c2O[C@@H]1CN(C)Cc1ccccc1 | n
N#Cc1cccnc1N1CCC(C(N)=O)CC1 | 70
O=C(Nc1nc(-c2nc3ccccc3s2)cs1)c1ccco1 | n
CCCn1c(CCl)nc2cc(S(=O)(=O)N3CCOCC3)ccc21 | n
C[C@H](CO)N1C[C@H](C)[C@H](CN(C)C(=O)c2ccccc2)OCCCC[C@H](C)Oc2ccc(NC(=O)Cc3ccccc3)cc2C1=O | n
CCS(=O)(=O)N1CCN(S(=O)(=O)c2ccc(Cl)s2)CC1 | n
CCC(=O)N(C)C[C@H]1Oc2ncc(-c3ccc(F)cc3)cc2C(=O)N([C@@H](C)CO)C[C@H]1C | n
CC(Oc1cc2oc(=O)c3c(c2cc1Cl)CCCC3)C(=O)NCC1CCC(C(=O)O)CC1 (configuration not stated) | 87.4
C[C@H]1CN([C@@H](C)CO)C(=O)c2cc(NC(=O)Cn3cnnn3)ccc2O[C@H]1CN(C)Cc1ccc(Oc2ccccc2)cc1 | 139.0
C[C@H]1CN([C@@H](C)CO)C(=O)c2cccc(NS(=O)(=O)c3cn(C)cn3)c2O[C@@H]1CN(C)Cc1ccc(C(=O)O)cc1 | n
O=C(C[C@H]1CC[C@@H](NC(=O)c2ccncc2)[C@@H](CO)O1)Nc1ccc(-c2ccccc2)cc1 | n
Cc1nc2ccccc2c(=O)n1/N=C/c1ccc(C(C)C)cc1 | n
CCc1c(O)nc(SCC(=O)Nc2nc3ccccc3s2)n(-c2ccccc2)c1=O | n
CO[C@H](CN(C)S(=O)(=O)c1ccccc1)[C@H](C)CN(C(=O)Nc1ccccc1F)[C@H](C)CO | n
COc1ccc(/C=N/n2c(C)nc3ccccc3c2=O)cc1OC | n
C[C@@H]1CN([C@H](C)CO)C(=O)c2cc(NC(=O)NC3CCCCC3)ccc2O[C@@H]1CN(C)S(=O)(=O)c1ccc(Cl)cc1 | n
C[C@H]1CN([C@@H](C)CO)C(=O)c2cc(NC(=O)CCN3CCOCC3)ccc2O[C@H]1CN(C)S(=O)(=O)c1cccs1 | n
CCc1nnc(NC(=O)CSc2ccc(-c3ccccc3OC)nn2)s1 | n
CN(C)c1ccc(C=c2c3cc(O)ccc3n3c2cc(-c2ccccc2)[n+]3C)cc1 | 139.0
CCCC#Cc1ccc2c(c1)O[C@@H](CN(C)C(C)=O)[C@@H](C)CN([C@H](C)CO)S2(=O)=O | n
C[C@H](CO)N1C[C@H](C)[C@@H](CN(C)Cc2ccncc2)Oc2c(NC(=O)C3CCOCC3)cccc2C1=O | n
Cc1ccccc1NC(=O)c1cc[n+]([O-])cc1 | 41.3
C[C@@H]1CN([C@@H](C)CO)C(=O)c2cc(NC(=O)Nc3ccc(F)cc3)ccc2O[C@H]1CN(C)S(=O)(=O)c1cccs1 | n
COc1ccc(S(=O)(=O)N(C)C[C@@H]2OCCCC[C@H](C)Oc3ccc(NC(=O)C4CCCCC4)cc3C(=O)N([C@H](C)CO)C[C@@H]2C)cc1 | n
SMILES | E-selectin induc
COc1ccc(CNC(=O)Cn2ccc(N)nc2=O)cc1 | 39
C[C@@H]1CN([C@@H](C)CO)C(=O)c2cccc(NC(=O)c3ccncc3)c2O[C@@H]1CN(C)Cc1ccccc1 | n
CN(C)/C=C/c1c([N+](=O)[O-])c2ccc(O)cc2n1-c1ccccc1 | n
CC(=O)N1[C@H](CO)[C@H](c2ccccc2)[C@@H]1CN(C(=O)c1ccccc1F)C(C)C | n
CCc1c(O)nc(SCC(=O)Nc2nc3ccccc3s2)n(-c2ccc(C)cc2)c1=O | n
CC(C)NC(=O)N(C)C[C@@H]1Oc2cc(C#Cc3ccc(F)cc3)ccc2S(=O)(=O)N([C@H](C)CO)C[C@H]1C | n
Cc1cccc(OC(C)C(=O)N/N=C\c2ccncc2)c1 (configuration not stated) | 372.3
CC(O)CN1CC(O)=C(c2nc3ccccc3s2)C1=N (configuration not stated) | n
CCOC(=O)c1nc2c(ccc3ccccc32)cc1C | n
COc1ccc(C(=O)Nc2ccc(C(=O)N3CCCC3)cc2)cc1[N+](=O)[O-] | n
C[C@H]1CN([C@@H](C)CO)C(=O)c2cc(NC(=O)Cn3cnnn3)ccc2O[C@@H]1CN(C)Cc1ccc2c(c1)OCO2 | 38.3
COC(=O)c1ccccc1NC(=O)CSc1nncn1C | n
